Measurements taken from ChEMBL document CHEMBL3856193, “Combretastatin A-4 analogues with benzoxazolone scaffold: Synthesis, structure and biological activity” (Eur J Med Chem, 2016).
Calls of active or inactive are those of the source. No cut-off for these calls is given here.

What was measured:
[1] = Growth inhibition of human K562 cells measured after 72 hrs by MTT assay; type: functional, cell-based; conditions: K562, 72 h
Method in brief: (§1)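 Cells seeded at 1 x 10^4/100 µL, treated 24 h later with drug diluted from 2 mmol/L DMSO stock (0.01% DMSO final), 72 h incubation. MTT added for 3 h at 37°C, formazan dissolved in 0.1 N HCl/isopropanol, OD read at 550/630 nm. Eight replicates per concentration, mean ± SD. IC50 from curve fitting. Cells kept at 37°C in humidified CO2.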

[2] = Growth inhibition of human EAhy926 cells measured after 72 hrs by MTT assay; type: functional, cell-based; conditions: EA.hy 926, 72 h; method in brief: as §1
[3] = Growth inhibition of human HepG2 cells measured after 72 hrs by MTT assay; type: functional, cell-based; conditions: HepG2, 72 h; method in brief: as §1
[4] = Cell cycle arrest in human HepG2 cells assessed as decrease in G0/G1 phase at growth inhibitory IC50 measured after 24 hrs by propidium iodide-staining based FACS analysis; type: functional
EA.hy 926 [5] = assay: Antiangiogenic activity against human EAhy926 assessed as inhibition of capillary tube formation at 0.11 uM after 72 hrs by matrigel assay; type: functional
Method in brief: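 EA.hy 926 cells (4 x 10^4) plated onto Matrigel pre-set 30 min at 37°C in complete DMEM; after 24 h medium replaced by EBM2 alone (control) or EBM2 with 0.28 µM or 0.11 µM drug. Capillary tube formation followed by inverted microscopy up to 72 h.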

[6] = Cytostatic activity against human MDA-MB-231 cells assessed as cell survival up to 25 uM measured after 72 hrs by MTT assay relative to control; type: functional
[7] = Antiproliferative activity against CA-4-resistant human HT-29 cells measured after 72 hrs by MTT assay; type: functional, cell-based; conditions: HT-29, 72 h
Method in brief: (§2)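 Cells seeded at 1 × 10^4 per well and left 24 h, then exposed to graded compound concentrations (stock 2 mmol/L in DMSO, final DMSO 0.01% in medium) for 72 h at 37 °C in humidified CO2. MTT (5 mg/mL) added for 3 h; formazan dissolved in 0.1 N HCl/isopropanol and read at 550/630 nm. Eight replicate wells per concentration; IC50 from curve fitting.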

[8] = Cytostatic activity against human MCF7 cells assessed as cell survival up to 25 uM measured after 72 hrs by MTT assay relative to control; type: functional
[9] = Cell cycle arrest in human HepG2 cells assessed as accumulation of cells with 4N DNA content at growth inhibitory IC50 measured after 24 hrs by propidium iodide-staining based FACS analysis relative to control; type: functional; parameters: scale not given: the % may be the effect or the level left
EA.hy 926 [10] = assay: Induction of apoptosis in human EAhy926 cells assessed as increase in apoptotic cells at growth inhibitory IC50 measured after 48 hrs by Annexin V-FITC/propidium iodide staining-based flow cytometric analysis relative to control; type: functional, cell-based
[11] = Cytostatic activity against human HaCaT cells assessed as cell survival up to 25 uM measured after 72 hrs by MTT assay relative to control; type: functional
[12] = Cytostatic activity against human NHEK cells assessed as cell survival up to 25 uM measured after 72 hrs by MTT assay relative to control; type: ADME, cell-based; conditions: read-out: Survival
[13] = Cell cycle arrest in human HepG2 cells assessed as >4N DNA content at growth inhibitory IC50 measured after 24 hrs by propidium iodide-staining based FACS analysis relative to control; type: functional; parameters: scale not given: the % may be the effect or the level left
EA.hy 926 [14] = assay: Induction of apoptosis in human EAhy926 cells assessed as necrotic cells at 0.11 uM measured after 48 hrs by Annexin V-FITC/propidium iodide staining-based flow cytometric analysis relative to control; type: functional
Sus scrofa [15] = organism: Sus scrofa; assay: Inhibition of porcine brain tubulin polymerization at 50 uM measured every 1 min for 40 mins in presence of GTP
[16] = Cell cycle arrest in human HepG2 cells assessed as accumulation of hypoploid sub-G1 cells at growth inhibitory IC50 measured after 72 hrs by propidium iodide-staining based FACS analysis; type: functional
HepG2 [17] = assay: Induction of apoptosis in human HepG2 cells assessed as necrotic cells at 0.11 uM measured after 48 hrs by Annexin V-FITC/propidium iodide staining-based flow cytometric analysis relative to control; type: functional
Sus scrofa [18] = organism: Sus scrofa; assay: Inhibition of porcine brain tubulin polymerization at 10 uM measured every 1 min for 40 mins in presence of GTP
[19] = Antiproliferative activity against human MCF10A cells measured after 72 hrs by MTT assay; type: cell-based; conditions: MCF-10A; method in brief: as §2
HepG2 [20] = assay: Induction of apoptosis in human HepG2 cells assessed as increase in apoptotic cells at growth inhibitory IC50 measured after 48 hrs by Annexin V-FITC/propidium iodide staining-based flow cytometric analysis relative to control; type: functional, cell-based
[21] = Antiproliferative activity against CA-4-resistant human A549 cells measured after 72 hrs by MTT assay; type: functional, cell-based; conditions: A549, 72 h; method in brief: as §2
[22] = Cell cycle arrest in human HepG2 cells assessed as decrease in accumulation of G2/M phase at growth inhibitory IC50 measured after 72 hrs by propidium iodide-staining based FACS analysis; type: functional
Sus scrofa [23] = organism: Sus scrofa; assay: Induction of porcine brain tubulin polymerization assessed as time required to reach maxium effect at 10 uM measured every 1 min for 40 mins in presence of GTP
[24] = Antiproliferative activity against mouse Colon 26 cells measured after 72 hrs by MTT assay; type: functional, cell-based; conditions: Colon 26, 72 h; method in brief: as §2
[25] = Cell cycle arrest in human HepG2 cells assessed as decrease in S phase at growth inhibitory IC50 measured after 24 hrs by propidium iodide-staining based FACS analysis; type: functional
[26] = Cell cycle arrest in human HepG2 cells assessed as accumulation in G2/M phase at growth inhibitory IC50 measured after 8 hrs by propidium iodide-staining based FACS analysis (reference value: 28%); type: functional; parameters: scale not given: the % may be the effect or the level left

SMILES: COc1ccc(/C=C\c2cccc3c2oc(=O)n3C)cc1
- IC50 [1]: > 50 µM
- IC50 [2]: > 50 µM
- IC50 [3]: 47.2 µM

SMILES: COc1ccc(/C=C\c2ccc3oc(=O)n(C)c3c2)cc1OC
- IC50 [1]: > 50 µM
- IC50 [2]: > 50 µM
- IC50 [3]: 42.1 µM

SMILES: COc1ccc(/C=C\c2cc(OC)c(OC)c(OC)c2)cc1O [COMBRETASTATIN A4]
- Activity [4]: Active
- inhibition (EA.hy 926 [5]): Active
- IC50 [1]: < 0.1 µM
- Survival [6]: 50%
- IC50 [7]: 2610 nM
- Survival [8]: 35%
- Activity [9]: 77%
- Activity (EA.hy 926 [10]): Active
- Survival [11]: 15%
- viability at 72 h [12]: 40%
- Activity [13]: 9%
- Activity (EA.hy 926 [14]): 20%
- IC50 [2]: 0.17 µM
- inhibition (Sus scrofa [15]): Active
- Activity [16]: Active
- Activity (HepG2 [17]): 20%
- IC50 [3]: 0.11 µM
- inhibition (Sus scrofa [18]): Active
- IC50 [19]: 1170 nM
- Activity (HepG2 [20]): Active
- IC50 [21]: 3.01 µM
- Activity [22]: Active
- TIME (Sus scrofa [23]): 0.383 h
- IC50 [24]: 440 nM
- Activity [25]: Active
- Activity [26]: 33%

SMILES: COc1cc(/C=C\c2ccc3oc(=O)n(C)c3c2)cc(OC)c1OC
- IC50 [1]: > 50 µM
- IC50 [2]: > 50 µM
- IC50 [3]: 39.7 µM
